Measurements as given in the M2OR odorant receptor database.
Positions count from the first letter of the chain named.

Tests used:
Conditions in all cases: stereoisomer not certain
OR5P3 (Homo sapiens) = biological target: T1, OR5P3 (Homo sapiens) (UniProt Q8WZ94)
T1 sequence (whole entry): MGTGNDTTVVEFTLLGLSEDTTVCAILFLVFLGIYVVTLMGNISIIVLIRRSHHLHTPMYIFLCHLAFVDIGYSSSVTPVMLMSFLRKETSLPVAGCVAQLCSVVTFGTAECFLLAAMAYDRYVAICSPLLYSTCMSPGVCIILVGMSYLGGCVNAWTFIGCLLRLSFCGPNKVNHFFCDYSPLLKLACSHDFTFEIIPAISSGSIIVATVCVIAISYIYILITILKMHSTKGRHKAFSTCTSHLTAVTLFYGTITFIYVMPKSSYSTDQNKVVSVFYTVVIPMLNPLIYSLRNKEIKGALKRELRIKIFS
Outline: (§1)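 Each receptor–molecule pair is labelled responsive or non-responsive (inactive) according to whether the original authors judged the measured signal statistically different from baseline. The data were taken from the main text and supplementary material of published papers and checked for typos and inconsistencies. Assay methods differed by source, with transient luciferase assays in mammalian cell lines being common.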

OR5M8 (Homo sapiens) = biological target: T2, OR5M8 (Homo sapiens) (UniProt Q8NGP6)
T2 sequence (whole entry): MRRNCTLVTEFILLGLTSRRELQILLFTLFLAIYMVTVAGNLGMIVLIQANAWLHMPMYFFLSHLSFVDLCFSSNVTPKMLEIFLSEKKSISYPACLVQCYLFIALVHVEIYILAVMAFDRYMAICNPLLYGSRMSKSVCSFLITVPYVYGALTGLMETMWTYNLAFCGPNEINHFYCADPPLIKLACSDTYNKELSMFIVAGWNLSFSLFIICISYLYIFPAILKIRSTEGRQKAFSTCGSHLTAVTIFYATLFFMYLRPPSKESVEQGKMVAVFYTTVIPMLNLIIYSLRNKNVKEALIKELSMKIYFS
Outline: as §1

OR5M9 (Homo sapiens) = biological target: T3, OR5M9 (Homo sapiens) (UniProt Q8NGP3)
T3 sequence (whole entry): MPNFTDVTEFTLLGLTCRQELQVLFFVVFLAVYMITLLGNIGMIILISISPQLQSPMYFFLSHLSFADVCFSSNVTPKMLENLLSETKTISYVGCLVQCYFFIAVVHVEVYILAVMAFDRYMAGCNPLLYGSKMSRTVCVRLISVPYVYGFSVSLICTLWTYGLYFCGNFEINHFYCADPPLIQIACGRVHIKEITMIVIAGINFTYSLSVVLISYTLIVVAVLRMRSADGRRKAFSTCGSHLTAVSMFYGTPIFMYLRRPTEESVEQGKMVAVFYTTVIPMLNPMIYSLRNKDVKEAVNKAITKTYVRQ
Outline: as §1

OR5P2 (Homo sapiens) = biological target: T4, OR5P2 (Homo sapiens) (UniProt Q8WZ92)
T4 sequence (whole entry): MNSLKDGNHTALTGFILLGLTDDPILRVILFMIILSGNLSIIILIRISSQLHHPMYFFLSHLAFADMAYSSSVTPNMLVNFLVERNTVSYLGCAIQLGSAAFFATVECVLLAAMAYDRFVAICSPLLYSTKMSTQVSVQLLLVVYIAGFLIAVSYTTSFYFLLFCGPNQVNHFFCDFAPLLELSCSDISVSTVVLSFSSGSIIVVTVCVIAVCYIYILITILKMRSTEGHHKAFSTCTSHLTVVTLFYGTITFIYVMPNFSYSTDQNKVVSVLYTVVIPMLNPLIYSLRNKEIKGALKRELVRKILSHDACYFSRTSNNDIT
Outline: as §1

OR5T1 (Homo sapiens) = biological target: T5, OR5T1 (Homo sapiens) (UniProt Q8NG75)
T5 sequence (whole entry): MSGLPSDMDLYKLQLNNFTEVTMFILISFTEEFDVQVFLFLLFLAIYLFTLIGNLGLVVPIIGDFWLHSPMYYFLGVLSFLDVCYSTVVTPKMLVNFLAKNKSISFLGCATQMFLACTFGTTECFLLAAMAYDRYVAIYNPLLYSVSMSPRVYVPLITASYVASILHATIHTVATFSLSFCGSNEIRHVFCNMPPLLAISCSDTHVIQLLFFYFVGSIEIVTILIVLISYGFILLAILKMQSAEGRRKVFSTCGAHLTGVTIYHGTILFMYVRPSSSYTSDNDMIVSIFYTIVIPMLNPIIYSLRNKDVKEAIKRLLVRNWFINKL
Outline: as §1

OR5T2 (Homo sapiens) = biological target: T6, OR5T2 (Homo sapiens) (UniProt Q8NGG2)
T6 sequence (whole entry): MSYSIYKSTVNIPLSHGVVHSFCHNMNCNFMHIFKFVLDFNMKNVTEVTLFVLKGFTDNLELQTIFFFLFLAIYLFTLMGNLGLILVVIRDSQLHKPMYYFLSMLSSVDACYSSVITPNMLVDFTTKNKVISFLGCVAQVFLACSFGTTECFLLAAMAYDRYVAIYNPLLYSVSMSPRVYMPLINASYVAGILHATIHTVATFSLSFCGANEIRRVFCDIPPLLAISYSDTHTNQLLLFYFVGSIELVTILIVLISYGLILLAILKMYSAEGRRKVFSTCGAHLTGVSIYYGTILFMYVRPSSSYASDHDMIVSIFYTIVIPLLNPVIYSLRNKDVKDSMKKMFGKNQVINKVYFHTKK
Outline: as §1

OR5T3 (Homo sapiens) = biological target: T7, OR5T3 (Homo sapiens) (UniProt Q8NGG3)
T7 sequence (whole entry): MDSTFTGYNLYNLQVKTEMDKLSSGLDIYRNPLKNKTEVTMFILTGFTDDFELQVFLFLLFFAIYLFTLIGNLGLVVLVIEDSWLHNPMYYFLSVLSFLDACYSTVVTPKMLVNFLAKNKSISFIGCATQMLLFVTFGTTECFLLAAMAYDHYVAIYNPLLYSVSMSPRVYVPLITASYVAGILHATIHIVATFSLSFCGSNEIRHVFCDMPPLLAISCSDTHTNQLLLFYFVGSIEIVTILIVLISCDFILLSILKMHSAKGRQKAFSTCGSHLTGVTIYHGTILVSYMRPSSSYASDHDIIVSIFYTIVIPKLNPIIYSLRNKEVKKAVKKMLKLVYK
Outline: as §1

OR5V1 (Homo sapiens) = biological target: T8, OR5V1 (Homo sapiens) (UniProt Q9UGF6)
T8 sequence (whole entry): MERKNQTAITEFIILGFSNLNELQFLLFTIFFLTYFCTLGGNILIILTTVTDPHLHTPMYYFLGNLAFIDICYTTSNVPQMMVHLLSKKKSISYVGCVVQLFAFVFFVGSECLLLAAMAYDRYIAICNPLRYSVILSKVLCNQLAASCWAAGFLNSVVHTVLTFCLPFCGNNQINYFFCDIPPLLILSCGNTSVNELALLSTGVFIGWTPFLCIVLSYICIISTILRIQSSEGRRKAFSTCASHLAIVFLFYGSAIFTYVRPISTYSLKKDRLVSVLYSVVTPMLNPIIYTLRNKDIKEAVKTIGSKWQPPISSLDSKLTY
Outline: as §1

OR5W2 (Homo sapiens) = biological target: T9, OR5W2 (Homo sapiens) (UniProt Q8NH69)
T9 sequence (whole entry): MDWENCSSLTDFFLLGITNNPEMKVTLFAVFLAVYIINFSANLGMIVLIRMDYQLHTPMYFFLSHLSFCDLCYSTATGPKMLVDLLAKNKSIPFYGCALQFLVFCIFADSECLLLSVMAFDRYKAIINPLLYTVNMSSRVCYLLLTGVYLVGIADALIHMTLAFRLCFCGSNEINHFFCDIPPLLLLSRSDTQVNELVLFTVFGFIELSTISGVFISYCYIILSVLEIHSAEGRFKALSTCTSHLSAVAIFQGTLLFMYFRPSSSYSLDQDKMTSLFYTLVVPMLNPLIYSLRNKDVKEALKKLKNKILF
Outline: as §1

OR6A2 (Homo sapiens) = biological target: T10, OR6A2 (Homo sapiens) (UniProt O95222)
T10 sequence (whole entry): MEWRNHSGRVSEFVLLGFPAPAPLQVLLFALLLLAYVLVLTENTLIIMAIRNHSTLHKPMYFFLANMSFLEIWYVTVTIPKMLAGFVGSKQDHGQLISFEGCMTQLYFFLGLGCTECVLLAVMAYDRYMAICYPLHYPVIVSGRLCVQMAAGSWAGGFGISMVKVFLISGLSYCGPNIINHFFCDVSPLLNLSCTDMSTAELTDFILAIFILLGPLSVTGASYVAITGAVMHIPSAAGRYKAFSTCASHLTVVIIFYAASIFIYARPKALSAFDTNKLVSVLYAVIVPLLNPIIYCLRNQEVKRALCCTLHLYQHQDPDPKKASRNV
Outline: as §1

OR6B1 (Homo sapiens) = biological target: T11, OR6B1 (Homo sapiens) (UniProt O95007)
T11 sequence (whole entry): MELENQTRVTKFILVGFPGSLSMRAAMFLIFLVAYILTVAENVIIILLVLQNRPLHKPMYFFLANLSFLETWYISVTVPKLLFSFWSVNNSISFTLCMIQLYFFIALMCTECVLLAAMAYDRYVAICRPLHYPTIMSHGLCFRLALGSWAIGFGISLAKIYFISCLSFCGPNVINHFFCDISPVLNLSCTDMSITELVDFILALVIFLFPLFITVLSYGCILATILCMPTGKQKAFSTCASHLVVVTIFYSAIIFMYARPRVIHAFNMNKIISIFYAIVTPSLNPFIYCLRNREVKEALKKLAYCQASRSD
Outline: as §1

OR6B2 (Homo sapiens) = biological target: T12, OR6B2 (Homo sapiens) (UniProt Q6IFH4)
T12 sequence (whole entry): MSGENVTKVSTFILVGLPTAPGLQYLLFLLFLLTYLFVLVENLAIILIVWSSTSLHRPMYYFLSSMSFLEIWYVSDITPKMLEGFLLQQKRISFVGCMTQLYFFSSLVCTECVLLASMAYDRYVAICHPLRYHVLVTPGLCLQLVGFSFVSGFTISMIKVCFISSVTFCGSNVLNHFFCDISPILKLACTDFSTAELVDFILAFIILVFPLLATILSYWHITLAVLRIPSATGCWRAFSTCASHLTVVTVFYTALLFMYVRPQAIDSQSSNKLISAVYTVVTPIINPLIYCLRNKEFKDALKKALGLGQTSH
Outline: as §1

OR5MA L2F C311H = system: T13, OR5MA L2F C311H
T13 sequence (whole entry): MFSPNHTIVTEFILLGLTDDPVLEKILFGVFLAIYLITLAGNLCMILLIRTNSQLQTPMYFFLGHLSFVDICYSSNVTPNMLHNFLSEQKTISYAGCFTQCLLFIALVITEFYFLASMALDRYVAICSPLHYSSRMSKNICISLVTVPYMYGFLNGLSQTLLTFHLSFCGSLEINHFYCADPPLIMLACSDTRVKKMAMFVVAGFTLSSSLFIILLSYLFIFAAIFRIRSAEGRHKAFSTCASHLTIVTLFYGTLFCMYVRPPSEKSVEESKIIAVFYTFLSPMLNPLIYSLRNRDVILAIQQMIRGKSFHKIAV
Outline: as §1

OR5MA L2F Q54H C311H = system: T14, OR5MA L2F Q54H C311H
T14 sequence (whole entry): T13 sequence (whole entry) with Q54H
Outline: as §1

OR5P3 L301R = system: T15, OR5P3 L301R
T15 sequence (whole entry): T1 sequence (whole entry) with L301R
Outline: as §1

OR5R1 C122R S128G F184L = system: T16, OR5R1 C122R S128G F184L
T16 sequence (whole entry): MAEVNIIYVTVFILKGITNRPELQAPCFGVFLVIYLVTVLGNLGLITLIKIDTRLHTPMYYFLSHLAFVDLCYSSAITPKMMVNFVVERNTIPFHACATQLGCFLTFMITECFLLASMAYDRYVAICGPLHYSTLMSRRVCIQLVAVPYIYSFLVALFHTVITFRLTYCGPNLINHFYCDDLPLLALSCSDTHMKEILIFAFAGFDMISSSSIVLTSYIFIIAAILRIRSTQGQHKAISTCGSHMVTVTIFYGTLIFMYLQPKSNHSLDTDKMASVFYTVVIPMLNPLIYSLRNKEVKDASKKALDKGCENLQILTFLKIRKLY
Outline: as §1

OR5T2 S4G = system: T17, OR5T2 S4G
T17 sequence (whole entry): T6 sequence (whole entry) with S4G
Outline: as §1

OR5W2 R189C = system: T18, OR5W2 R189C
T18 sequence (whole entry): T9 sequence (whole entry) with R189C
Outline: as §1

OR6A2 I50V = system: T19, OR6A2 I50V
T19 sequence (whole entry): T10 sequence (whole entry) with I50V
Outline: as §1

OR6B2 R122C C179R = system: T20, OR6B2 R122C C179R
T20 sequence (whole entry): T12 sequence (whole entry) with R122C, C179R
Outline: as §1

Measured: odorant receptor agonist call

C=CCOC(=O)CCCCCC
inactive: OR5P3 (Homo sapiens)

CC1CCCCCCCCCCCCC(=O)C1 (configuration not stated)
not listed: OR5MA L2F C311H | OR5MA L2F Q54H C311H | OR5P3 L301R | OR5R1 C122R S128G F184L | OR5T2 S4G | OR5W2 R189C | OR6A2 I50V | OR6B2 R122C C179R
inactive: all other assays above

CCC(=O)O
inactive: OR5P3 (Homo sapiens)

CCC1OC(=O)C(O)=C1C (configuration not stated)
inactive: all assays above

CCCCCCC=CCCC=O
inactive: all assays above

CCCCC(S)C(C)CO (configuration not stated)
not listed: OR5MA L2F C311H | OR5MA L2F Q54H C311H | OR5P3 L301R | OR5R1 C122R S128G F184L | OR5T2 S4G | OR5W2 R189C | OR6A2 I50V | OR6B2 R122C C179R
inactive: all other assays above

CCCCCCOC(C)=O
inactive: OR5P3 (Homo sapiens)

O=c1ccc2ccccc2o1
active: OR5P3 (Homo sapiens)

Cc1cnc(C)c(C)n1
inactive: all assays above

CCCCCOC(=O)CCCCC
inactive: OR5P3 (Homo sapiens)

CCCCOC=O
inactive: OR5P3 (Homo sapiens)

CCCCCC(S)C(C)CO (configuration not stated)
not listed: OR5MA L2F C311H | OR5MA L2F Q54H C311H | OR5P3 L301R | OR5R1 C122R S128G F184L | OR5T2 S4G | OR5W2 R189C | OR6A2 I50V | OR6B2 R122C C179R
inactive: all other assays above
